Data set [1] can be described thus: Cytotoxicity against human HEL cells assessed as alteration of normal cell morphology by microscopic analysis. It counts as cell-based. In short, it runs like this:
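Uninfected HEL cells were examined under the microscope. The minimum cytotoxic concentration is the lowest concentration causing a detectable alteration of normal cell morphology.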

Data set [2] is described as follows: Inhibition of Varicella-zoster virus thymidine kinase-mediated phosphorylation of [methyl-3H]dThd at 1 uM after 30 mins by scintillation counting. Also on record: species or system Human alphaherpesvirus 3.
In data set [3] the target is T1, Thymidine kinase (Feline herpesvirus 1, UniProt P13159).
T1 sequence (P13159 whole entry): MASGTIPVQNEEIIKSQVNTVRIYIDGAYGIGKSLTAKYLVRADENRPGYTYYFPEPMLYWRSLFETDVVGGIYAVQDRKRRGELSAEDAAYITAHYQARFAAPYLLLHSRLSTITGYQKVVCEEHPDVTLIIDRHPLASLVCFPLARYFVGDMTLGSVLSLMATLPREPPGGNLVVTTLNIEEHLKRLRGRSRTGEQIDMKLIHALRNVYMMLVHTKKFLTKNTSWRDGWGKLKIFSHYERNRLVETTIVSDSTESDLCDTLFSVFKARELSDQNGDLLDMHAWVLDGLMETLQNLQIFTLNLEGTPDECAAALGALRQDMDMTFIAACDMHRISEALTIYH
The experiment in a line: Inhibition of Feline herpesvirus thymidine kinase assessed as phosphorylation of 1 uM [methyl-3H]dThd after 30 mins by scintillation counting. The arrangement: species or system Felid alphaherpesvirus 1.

Data set [4] relates to Human alphaherpesvirus 3. The experiment in a line: Antiviral activity against thymidine kinase-deficient Varicella-zoster virus YS/R infected in human HEL cells assessed as reduction in the virus plaque formation. The class given is functional, organism-based. Conditions: Human alphaherpesvirus 3, YS/R.
Data set [5] has as its system Human alphaherpesvirus 1. As to the kind of experiment: Antiviral activity against Herpes simplex virus 1 KOS infected in human HEL cells assessed as inhibition of virus-induced cytopathic effect after 4 days by microscopic analysis. It counts as functional, organism-based. As to conditions: Human alphaherpesvirus 1, KOS, 96 h.
The test system of a further data set is Felid alphaherpesvirus 1. The experiment in a line: Antiviral activity against Feline herpesvirus infected in cat CRFK cells assessed as inhibition of virus-induced cytopathic effect after 4 days by microscopic analysis. The class given is functional, organism-based. As to conditions: Felid alphaherpesvirus 1, CRFK, 96 h. In short, it runs like this:
(§1)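 Confluent monolayers (CRFK for feline herpes virus; HEL for HSV-2 G) were inoculated with 100 CCID50 of virus in the presence of compound at 200, 40, 8, … μM. Cytopathicity was scored once it was complete in untreated infected controls.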

The subject of data set [6] is Human betaherpesvirus 5. The experiment in a line: Antiviral activity against Human cytomegalovirus Davis infected in human HEL cells assessed as reduction in the virus plaque formation. The class given is functional, organism-based. As to conditions: Human betaherpesvirus 5, Davis. In short, it runs like this:
(§2)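 HEL cells were infected with 100 PFU of HCMV (AD-169 or Davis) in the presence of compound.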

Data set [7] deals with Human alphaherpesvirus 3. The experiment in a line: Antiviral activity against Varicella-zoster virus YS expressing thymidine kinase infected in human HEL cells assessed as reduction in the virus plaque formation. The class given is functional, organism-based. Conditions: Human alphaherpesvirus 3, YS.
For a further data set, the system named is CCRF-CEM. The experiment in a line: Antiproliferation activity against human CEM cells after 3 days by coulter counter. The class given is cell-based. Conditions: 72 h. In short, it runs like this:
(§3)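 L1210, FM3A, CEM or HeLa cells at 300,000–500,000 cells/mL were mixed 1:1 with compound dilutions. Incubation at 37 °C lasted 2 days (L1210, FM3A) or 3 days (CEM, HeLa), after which cells were counted with a Coulter counter.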

The subject of data set [8] is Human betaherpesvirus 5. The experiment in a line: Antiviral activity against Human cytomegalovirus AD-169 infected in human HEL cells assessed as reduction in the virus plaque formation. The class given is functional, organism-based. Conditions: Human betaherpesvirus 5, AD169, HEL. In short, it runs like this:
as §2

Data set [9] deals with Human alphaherpesvirus 1. As to the kind of experiment: Antiviral activity against acyclovir-resistant TK-deficient Herpes simplex virus-1 KOS infected in human HEL cells assessed as inhibition of virus-induced cytopathic effect after 4 days by microscopic analysis. The class given is functional, organism-based. Conditions: Human alphaherpesvirus 1, KOS, 96 h.
In the next data set the test system is HEL. As to the kind of experiment: Cytotoxicity against human HEL cells by colorimetric formazan-based MTS assay. The class given is cell-based.
For data set [10], the system named is Human alphaherpesvirus 3. The experiment in a line: Antiviral activity against Varicella-zoster virus OKA expressing thymidine kinase infected in human HEL cells assessed as reduction in the virus plaque formation. The class given is functional, cell-based. Conditions: Human alphaherpesvirus 3, strain Oka vaccine.
The target in data set [11] is T2, Thymidine kinase (Human alphaherpesvirus 1, UniProt Q9QNF7).
T2 sequence (Q9QNF7 whole entry): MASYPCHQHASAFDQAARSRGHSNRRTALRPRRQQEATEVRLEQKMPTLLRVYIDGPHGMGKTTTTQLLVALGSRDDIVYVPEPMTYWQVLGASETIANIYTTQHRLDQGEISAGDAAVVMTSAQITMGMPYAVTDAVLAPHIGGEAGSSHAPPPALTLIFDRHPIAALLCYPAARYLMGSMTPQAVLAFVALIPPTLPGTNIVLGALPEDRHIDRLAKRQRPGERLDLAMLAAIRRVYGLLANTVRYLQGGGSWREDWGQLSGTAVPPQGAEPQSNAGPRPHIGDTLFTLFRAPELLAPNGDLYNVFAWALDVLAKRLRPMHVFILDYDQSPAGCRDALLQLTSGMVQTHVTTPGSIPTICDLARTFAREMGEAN
As to the kind of experiment: Inhibition of Herpes simplex virus-1 thymidine kinase-mediated phosphorylation of [methyl-3H]dThd at 1 uM after 30 mins by scintillation counting.

Another data set relates to L1210. As to the kind of experiment: Antiproliferation activity against mouse L1210 cells after 2 days by coulter counter. It counts as cell-based. Conditions: L1210, 48 h. In short, it runs like this:
as §3

The nature of data set [12]: Cytotoxicity against cat CRFK cells by colorimetric formazan-based MTS assay. It counts as cell-based, Felis catus. Conditions: crfk.
In a further data set the test system is HeLa. As to the kind of experiment: Antiproliferation activity against human HeLa cells after 3 days by coulter counter. The class given is cell-based. Conditions: 72 h. In short, it runs like this: as §3
The subject of the next data set is Vaccinia virus. The experiment in a line: Antiviral activity against Vaccinia virus infected in human HEL cells assessed as inhibition of virus-induced cytopathic effect after 4 days by microscopic analysis. The class given is functional, organism-based. Conditions: Orthopoxvirus vaccinia, 96 h.
Data set [13] concerns Human alphaherpesvirus 3. The experiment in a line: Antiviral activity against thymidine kinase-deficient Varicella-zoster virus 07-1 infected in human HEL cells assessed as reduction in the virus plaque formation. The class given is functional, organism-based. As to conditions: Human alphaherpesvirus 3, 07-1, HEL.
Another data set concerns Human alphaherpesvirus 2. As to the kind of experiment: Antiviral activity against Herpes simplex virus-2 G infected in human HEL cells assessed as inhibition of virus-induced cytopathic effect after 4 days by microscopic analysis. The class given is functional, organism-based. As to conditions: Human alphaherpesvirus 2, strain G, 96 h. In short, it runs like this:
as §1

Another data set has as its system FM3A. The experiment in a line: Antiproliferation activity against mouse FM3A cells after 2 days by coulter counter. The class given is cell-based. As to conditions: 48 h. In short, it runs like this: as §3

Data on three compounds can be found in ChEMBL document CHEMBL1806488, “Design, synthesis and biological evaluation of 2'-deoxy-2',2'-difluoro-5-halouridine phosphoramidate ProTides” (Bioorg Med Chem, 2011).

As for `O=c1[nH]c(=O)n([C@@H]2O[C@H](CO)[C@@H](O)C2(F)F)cc1I`, the MCC in data set [1] is greater than 50 µM. Further, the IC50 in [2] was determined as 19 µM; at Thymidine kinase [3], 38 µM; in the data set on CCRF-CEM it was 154 µM; on Thymidine kinase [11], 3.5 µM; in the data set on L1210, 302 µM; with HeLa, 230 µM. Besides, the IC50 with FM3A was found to be 409 µM. In addition, the EC50 was greater than 50 µM in the data set with Human alphaherpesvirus 3 [4]; 16 µM in the data set on Human alphaherpesvirus 1 [5]; 1.2 µM in the data set on Felid alphaherpesvirus 1; greater than 50 µM with Human betaherpesvirus 5 [6]; 13 µM with Human alphaherpesvirus 3 [7]; greater than 50 µM in the data set with Human betaherpesvirus 5 [8]. The EC50 in the data set with Human alphaherpesvirus 1 [9] was 20 µM; in the data set with Human alphaherpesvirus 3 [10], 9.1 µM; with Vaccinia virus, greater than 100 µM; with Human alphaherpesvirus 3 [13], greater than 50 µM; in the data set on Human alphaherpesvirus 2, 64 µM. Further, the CC50 (in the data set on HEL; in data set [12]) was greater than 100 µM throughout.

For `O=c1[nH]c(=O)n([C@@H]2O[C@H](CO)[C@@H](O)C2(F)F)cc1Br`, the MCC in [1] is greater than 50 µM. Moreover, the IC50 in [2] was 26 µM; at Thymidine kinase [3], 34 µM; in the data set with CCRF-CEM it was greater than 500 µM; against Thymidine kinase [11], 7.5 µM; in the data set on L1210, greater than 500 µM; with HeLa, 458 µM. Moreover, in the data set with FM3A, the IC50 is greater than 500 µM. Besides, the EC50 in the data set with Human alphaherpesvirus 3 [4] is greater than 50 µM; in the data set on Human alphaherpesvirus 1 [5], 15 µM; in the data set with Felid alphaherpesvirus 1 it was 2.4 µM; in the data set with Human betaherpesvirus 5 [6], greater than 50 µM; in the data set with Human alphaherpesvirus 3 [7] it was 23 µM; with Human betaherpesvirus 5 [8], greater than 50 µM. Also, the concentration for a half-maximal effect (EC50) in the data set with Human alphaherpesvirus 1 [9] is 73 µM; in the data set with Human alphaherpesvirus 3 [10], 11 µM; with Vaccinia virus, greater than 100 µM; in the data set with Human alphaherpesvirus 3 [13], greater than 50 µM; in the data set with Human alphaherpesvirus 2 it was greater than 100 µM. Also, the cytotoxic concentration (CC50) (with HEL; in data set [12]) was greater than 100 µM each time.

With `O=c1[nH]c(=O)n([C@@H]2O[C@H](CO)[C@@H](O)C2(F)F)cc1Cl`, the MCC in data set [1] is greater than 50 µM. In addition, the 50% inhibitory concentration (IC50) is 35 µM in [2]; 93 µM on Thymidine kinase [3]; greater than 500 µM in the data set on CCRF-CEM; 22 µM against Thymidine kinase [11]; greater than 500 µM in the data set on L1210; no less than 500 µM with HeLa. In the data set on FM3A, this compound had a half-inhibitory concentration (IC50) greater than 500 µM. Also, the EC50 with Human alphaherpesvirus 3 [4] is greater than 50 µM; in the data set on Human alphaherpesvirus 1 [5] it was 33 µM; in the data set with Felid alphaherpesvirus 1, 13 µM; in the data set with Human betaherpesvirus 5 [6], greater than 50 µM; in the data set on Human alphaherpesvirus 3 [7], greater than 50 µM; in the data set on Human betaherpesvirus 5 [8], greater than 50 µM. The EC50 in the data set with Human alphaherpesvirus 1 [9] is 78 µM; in the data set on Human alphaherpesvirus 3 [10] it was no less than 50 µM; with Vaccinia virus, greater than 100 µM; in the data set on Human alphaherpesvirus 3 [13] it was greater than 50 µM; in the data set on Human alphaherpesvirus 2, no less than 100 µM. In addition, the CC50 (in the data set on HEL; in [12]) was greater than 100 µM in each case.
